CSC inhib – cancer stem cell inhibition. cancer stem cell-like cells viability, luminescence. inhibition, % at 7.5 µM. 300,000 tested, 1.1% active. AID 2717; in the data active = inhibition above about 75%; inconclusive = no clear call, values can overlap the other calls; tested in HMLE shEcad cells
SKKanGAS inh – inhibitors of SKKanGAS S. pyogenes growth in kanamycin (SK-promoter or general growth effect) | AID 1662 | BacTiter-Glo, 6 h | inhibition, % at 7.5 µM | 300,000 tested, 1.3% active;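 active = mean replicate score, as percent of positive control median, at least 50; inconclusive = mean below 50 but one replicate at or above 50; inactive = mean and every replicate below 50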;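 also: strain carries kanamycin resistance gene driven by streptokinase promoter and grows in 40 µg/ml kanamycin; loss of luminescence reflects streptokinase promoter inhibition or plain growth inhibition; 0% = median of DMSO wells and 100% = positive control at its reference dose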
Mdm2-MdmX inh – inhibitors of human Mdm2/MdmX interaction; AID 485346; 330,000 tested, 3% active; O15151+Q00987; inhibition, % at 8 µM; SaOS-2 split-luciferase Mdm2/MdmX complementation, luminescence;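 active = inhibition of at least 50% at 8 µM in the primary screen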
Target sequence (O15151 whole entry, looked up): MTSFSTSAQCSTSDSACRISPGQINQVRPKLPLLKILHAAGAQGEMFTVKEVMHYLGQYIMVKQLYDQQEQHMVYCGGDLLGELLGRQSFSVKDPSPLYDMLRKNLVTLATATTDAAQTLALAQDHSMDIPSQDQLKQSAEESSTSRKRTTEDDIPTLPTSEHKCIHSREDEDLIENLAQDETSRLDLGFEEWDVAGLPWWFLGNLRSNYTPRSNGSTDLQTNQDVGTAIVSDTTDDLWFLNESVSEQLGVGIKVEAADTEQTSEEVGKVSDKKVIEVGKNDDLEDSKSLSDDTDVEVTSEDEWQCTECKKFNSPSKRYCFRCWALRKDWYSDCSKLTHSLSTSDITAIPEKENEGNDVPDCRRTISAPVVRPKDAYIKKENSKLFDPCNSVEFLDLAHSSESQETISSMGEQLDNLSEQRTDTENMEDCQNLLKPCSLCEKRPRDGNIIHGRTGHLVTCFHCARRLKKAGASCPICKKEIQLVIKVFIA
Target sequence (Q00987 whole entry, looked up): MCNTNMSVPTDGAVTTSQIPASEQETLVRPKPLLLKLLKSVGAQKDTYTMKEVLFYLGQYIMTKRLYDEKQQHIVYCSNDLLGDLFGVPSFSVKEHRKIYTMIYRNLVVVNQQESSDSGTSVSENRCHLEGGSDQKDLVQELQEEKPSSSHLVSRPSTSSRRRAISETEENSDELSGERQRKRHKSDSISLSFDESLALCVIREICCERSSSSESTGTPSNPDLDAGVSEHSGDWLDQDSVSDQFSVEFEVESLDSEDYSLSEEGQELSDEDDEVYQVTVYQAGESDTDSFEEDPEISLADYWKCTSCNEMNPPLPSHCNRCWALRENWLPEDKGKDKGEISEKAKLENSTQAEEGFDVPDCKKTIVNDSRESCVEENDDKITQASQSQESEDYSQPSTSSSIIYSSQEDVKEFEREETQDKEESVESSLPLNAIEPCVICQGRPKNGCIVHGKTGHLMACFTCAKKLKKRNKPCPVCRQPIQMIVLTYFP
Calb FLC – C. albicans growth modulation with fluconazole | C. albicans CaCi-2 (fluconazole-resistant clinical isolate) + fluconazole, Alamar Blue growth, 48 h | growth inhibition, % (concentration not given with the values) | 300,000 tested, 0.57% active;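 active = growth inhibition above about 58% in most replicates, limit read from the data, passing the limit was not always enough; inconclusive = exactly half the replicates above a set limit; inactive = most replicates below a set limit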;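 also: all wells also contain fluconazole at 8 µg/ml as a sub-toxic cotreatment; 0% = median of DMSO wells and 100% = median of geldanamycin control wells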
T cruzi inh – T. cruzi replication inhibition; T. cruzi beta-gal in NIH3T3, luminescence, 90 h; inhibition, % (concentration not given with the values); 300,000 tested, 1.4% active;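 active = mean inhibition across valid replicates above about 55%, limit read from the data; inconclusive = mean below that limit but half or more replicates reach it; inactive = mean below it, under half of replicates reach it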;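 also: signal also drops with host cell toxicity which is not excluded here; 0% = plate median of DMSO wells and 100% = zero luminescence signal; higher percent means less beta-gal luminescence so fewer parasites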
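compound dosing = single 50 nL compound addition per well in DMSO | material = NIH/3T3 host cells with β-galactosidase reporter T. cruzi | input = 5,000 host fibroblasts per well | timing = ≥90 h infection period, 3 h prior cell attachment | read-out basis = percent inhibition of parasite-derived β-gal signal | detection = GalScreen β-gal luminescence, detergent lysis, 60 min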
Beta cell apopt – beta cell apoptosis inhibition. INS-1E cytokine-induced death, ATP luminescence, 48 h; percent of positive-control rescue, neutral wells zero. 300,000 tested, 0.8% active. protection from apoptosis, % (test concentration not listed);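 active = Every replicate reaches about 75%, or at least half do and their mean reaches it too, limit read from the data; inconclusive = At least half of replicates reach the limit but their mean does not; inactive = Under half of replicates reach the limit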;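 also: 0% = cytokine-treated negative control wells and 100% = positive control rescue; higher means more ATP so stronger rescue from cytokine killing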
Mdm2 MdmX conf – human Mdm2/MdmX binding inhibition, confirmed; shares compounds with Mdm2-MdmX inh; inhibition, % at 8 µM; 10,000 tested, 55% active; luminescent assay; AID 489028; in the data active = inhibition above about 40%
FLuc counter – inhibits full-length luciferase, flagging false Mdm2/MdmX hits; 6,200 tested, 77% active; SaOS-2 full-length luciferase counterscreen, luminescence; shares compounds with Mdm2-MdmX inh; AID 504607; inhibition, % at 8 µM;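 active = mean inhibition at 8 µM reaching about 37%, which flags the compound as non-specific, limit read from the data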;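 also: p53-null SaOS-2 cells with luciferase driven by a doxycycline-inducible promoter; compound on cells about two nights before reading with doxycycline added after day one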
The depositor's hits bear a star; ? = inconclusive; · = no result given. An excerpt weighted towards active compounds, which were near 5.7% of everything screened.

SMILES	CSC inhib	SKKanGAS inh	Mdm2-MdmX inh	Calb FLC	T cruzi inh	Beta cell apopt	Mdm2 MdmX conf	FLuc counter
CC(C)c1ccccc1NC(=O)COC(=O)c1c2c(nc3ccccc13)CCN(Cc1ccccc1)C2	10.5	6.5	53.0*	20.5	39.6	0.4	33.2	·
COc1ccc(N2CC(C(=O)N[C@@H](C)C(=O)NCCc3ccccc3)CC2=O)cc1 (stereo partly drawn)	-10.4	-0.1	-5.0	-0.2	-11.3	-9.0	·	·
COc1cccc(NC(=O)CN(C)C(=O)Cn2c(=O)oc3ccccc32)c1	-11.1	-6.6	-13.9	4.5	-10.3	-0.6	·	·
COc1ccc(N(CC(=O)Nc2cccnc2)S(=O)(=O)c2ccccc2)cc1OC	1.5	-0.1	-1.6	5.9	-11.5	0.1	·	·
CCC(=O)N1c2ccc(S(=O)(=O)N3CCN(CC)CC3)cc2CC1C (stereo not drawn)	-6.2	9.7	4.0	-10.4	-19.7	-0.1	·	·
CCn1c(NC(=O)c2ccc(COc3ccc(C)cc3[N+](=O)[O-])o2)nc2ccccc21	30.0	31.1	59.1*	-1.5	42.8	20.8	41.5*	93.6*
COc1ccc2c(c1)c(CC(=O)Nc1ccc(C(C)=O)cc1)c(C)n2C(=O)c1ccc(Cl)cc1	-16.5	26.0	-2.2	-22.2	35.5	0.9	·	·
CCCC(=O)NC(c1ccc(N(C)C)cc1)c1ccc2cccnc2c1O (stereo not drawn)	151.6*	39.3	80.0*	91.8*	58.7*	96.2*	79.8*	29.9
Cc1nnc2n(-c3ccccc3)c(=O)c3c4c(sc3n12)COC(C)(C)C4	-4.0	4.2	23.9	3.1	-14.7	-6.7	·	·
CCN(CC(=O)NC(C)(C)C)C(=O)CN1c2cccc3cccc(c23)S1(=O)=O	2.3	2.8	-0.3	9.5	-3.0	-0.4	·	·
O=C1NN(c2ccccc2)C(=O)/C1=C\c1ccccc1	7.7	10.8	0.5	7.7	2.1	-5.4	·	·
COc1ccc(-n2ncc3c(=O)n(CC(=O)Nc4ccc5c(c4)OCCO5)cnc32)cc1	·	-9.5	29.6	1.5	-8.7	5.8	·	·
CN(C)CC(C(=O)c1ccccc1)c1ccccc1 (stereo not drawn)	54.2	-5.4	100.3*	21.4	57.8*	106.5*	84.8*	52.2*
COc1ccc(/C=C(\C#N)c2nc3ccc(C)cc3[nH]2)cc1Oc1ccc(C(F)(F)F)cc1[N+](=O)[O-]	21.9	4.7	83.2*	1.0	-2.4	43.1	11.8	·
O=S(=O)(Cc1cc(NCc2ccccc2)nc(-c2ccncc2)n1)c1ccccc1	-8.7	5.6	-8.8	-5.5	5.8	5.6	·	·
Cc1c(NC(=O)CSc2nnc3c4ccccc4n(CCc4ccccc4)c3n2)c(=O)n(-c2ccccc2)n1C	38.4	4.3	100.3*	19.2	33.5	3.7	90.5*	52.0*
N#C/C(=C/c1ccc(-c2ccccc2)o1)c1nc(-c2cccs2)cs1	11.3	·	·	·	·	-2.8	·	·
CCCCCCc1cc2cc(C(=O)Nc3cccc(OC)c3)c(=O)oc2cc1O	·	13.3	94.6*	-3.9	-9.4	99.0*	4.5	·
COc1cc2c(C#N)c(N3CCN(c4ccccc4OC)CC3)nc(N)c2c(N)n1	2.1	71.7*	74.5*	1.5	32.1	9.5	29.9	·
CSc1ncnc2c1ccn2CC(=O)Nc1ccc(C)c(C)c1	2.7	·	8.5	·	·	0.4	·	·
Cc1cccc(CS(=O)(=O)c2ncc(Cl)c(C(=O)NCc3ccc4c(c3)OCO4)n2)c1	-17.1	-8.2	59.7*	0.6	-14.1	23.7	63.5*	16.3
Cc1sc2ncnc(NCc3ccco3)c2c1C	-5.5	-12.2	38.9	11.9	-18.0	12.6	·	·
COC(=O)c1c(C)oc2ccc(N(C(=O)c3ccncc3)S(=O)(=O)c3ccc(C)cc3)cc12	-6.8	6.6	55.6*	-5.0	-6.2	62.2	51.8*	85.5*
N/C(=N\OC(=O)c1cccc2ccccc12)c1ccncc1	-13.0	-4.9	51.1*	-2.6	3.9	-4.2	-5.5	·
COc1ccc(N(CC(=O)NC(C)(C)C)C(=O)CCC(=O)Nc2nccs2)c(OC)c1	9.6	2.4	-51.3	2.5	7.9	-8.2	·	·
SMILES	CSC inhib	SKKanGAS inh	Mdm2-MdmX inh	Calb FLC	T cruzi inh	Beta cell apopt	Mdm2 MdmX conf	FLuc counter
O=C(C[C@H]1C[C@H](C(=O)N2CCOCC2)[C@@]2(CCC3CCCC3)c3[nH]c4cc(-c5ccco5)ccc4c3CCN2C1=O)NCC12CC3CC(CC(C3)C1)C2	·	·	54.5*	·	·	·	19.3	·
C=CCn1c(SCC(=O)Nc2nncs2)nnc1-c1ccco1	·	0.9	-1.5	2.7	-4.3	0.6	·	·
Cc1ccc(S(=O)(=O)N(C)CC(O)Cn2c3ccccc3c3ccccc32)cc1 (stereo not drawn)	5.7	11.8	14.2	12.8	6.1	-2.7	·	·
C[C@H](C(=O)NCc1ccccc1)C(=O)c1ccccc1	-1.1	27.0	1.7	1.0	-11.5	0.9	·	·
COc1ccc(C=C(c2nc3ccccc3s2)c2nc3ccccc3s2)cc1O	3.5	14.3	58.2*	-11.1	24.1	4.5	45.5*	62.7*
COc1ccccc1CN(C)CC(=O)Nc1ccccc1-c1ccccc1	25.6	1.6	-1.7	33.5	4.9	-1.7	·	·
CC(=O)N1CCC2(CC1)C/C(=N\NC(=S)Nc1ccc(C)cc1)c1cc(O)ccc1O2	16.7	9.1	74.7*	28.3	7.4	5.8	40.0*	93.0*
COc1ccc(C(=O)N(C)CCCC2CCCC2)cc1OC1CCN(C(C)C)CC1	10.2	-0.8	55.0*	-3.2	21.7	12.7	35.5	72.3*
Cc1cc(Nc2ccccc2C(=O)O)nc2nc3ccccc3c(=O)n12	-5.5	-7.5	-0.8	0.1	7.0	-4.3	·	·
COc1cccc(-c2sc3ccccc3c2-c2ccc(OCCN3CCCC3)cc2)c1	103.9*	·	100.0*	·	·	4.8	21.5	·
O=C(NCCc1ccccc1)c1ccc2c(c1)OCO2	1.5	5.6	66.5*	-7.1	-1.6	0.3	57.0*	51.6*
Cc1ccc(C)c(NC(=S)NC(NC(=O)/C=C/c2ccccc2)C(Cl)(Cl)Cl)c1 (stereo not drawn)	30.6	18.8	81.3*	-7.6	17.9	31.7	74.0*	31.4
O=C(NC(NC(=S)Nc1ccccc1Cl)C(Cl)(Cl)Cl)c1cccc(Cl)c1 (stereo not drawn)	111.5*	96.6*	97.3*	-25.6	60.2*	48.9	94.9*	22.0
Nc1nnc(CC(=O)N/N=C/c2ccc(-c3ccccc3Cl)o2)s1	-7.6	-7.9	18.4	20.0	-1.2	-5.7	·	·
